The source made the active and inactive calls. No cut-off for these calls is given here. Some results are limits rather than exact numbers.

For experiment [1], the system named is HEL. In words: Growth inhibition of HEL cells harboring Val617Phe mutation in JAK2 at 25 uM after 72 hrs by trypan blue exclusion assay. The note with it: Homo sapiens, read-out: GI. Format: functional. Put shortly:
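Screening assay of HEL growth inhibition. HEL cells carry JAK2-Val617Phe on both alleles. Each compound was tested at a single final concentration of 25 μM.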

Experiment [2] has as its target Proto-oncogene tyrosine-protein kinase Src (Homo sapiens) (UniProt P12931). In words: Inhibition of recombinant pp60c-Src autophosphorylation at 25 uM by Western blotting. The gist of the method:
(§1)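 Cell-free c-Src kinase assay, with compound tested at 25 μM.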
(A western blot detects proteins with antibodies after separation by electrophoresis.)

Experiment [3] deals with Non-receptor tyrosine-protein kinase TYK2 (Homo sapiens) (UniProt P29597). In words: Inhibition of TYK2 transfected in mouse embryonic fibroblasts at 25 uM by Western blotting. The gist of the method: (§2)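 TYK2 autophosphorylation was measured within intact cells, with compound present at 25 μM.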
Sequence of Non-receptor tyrosine-protein kinase TYK2 (Homo sapiens) (P29597 whole entry): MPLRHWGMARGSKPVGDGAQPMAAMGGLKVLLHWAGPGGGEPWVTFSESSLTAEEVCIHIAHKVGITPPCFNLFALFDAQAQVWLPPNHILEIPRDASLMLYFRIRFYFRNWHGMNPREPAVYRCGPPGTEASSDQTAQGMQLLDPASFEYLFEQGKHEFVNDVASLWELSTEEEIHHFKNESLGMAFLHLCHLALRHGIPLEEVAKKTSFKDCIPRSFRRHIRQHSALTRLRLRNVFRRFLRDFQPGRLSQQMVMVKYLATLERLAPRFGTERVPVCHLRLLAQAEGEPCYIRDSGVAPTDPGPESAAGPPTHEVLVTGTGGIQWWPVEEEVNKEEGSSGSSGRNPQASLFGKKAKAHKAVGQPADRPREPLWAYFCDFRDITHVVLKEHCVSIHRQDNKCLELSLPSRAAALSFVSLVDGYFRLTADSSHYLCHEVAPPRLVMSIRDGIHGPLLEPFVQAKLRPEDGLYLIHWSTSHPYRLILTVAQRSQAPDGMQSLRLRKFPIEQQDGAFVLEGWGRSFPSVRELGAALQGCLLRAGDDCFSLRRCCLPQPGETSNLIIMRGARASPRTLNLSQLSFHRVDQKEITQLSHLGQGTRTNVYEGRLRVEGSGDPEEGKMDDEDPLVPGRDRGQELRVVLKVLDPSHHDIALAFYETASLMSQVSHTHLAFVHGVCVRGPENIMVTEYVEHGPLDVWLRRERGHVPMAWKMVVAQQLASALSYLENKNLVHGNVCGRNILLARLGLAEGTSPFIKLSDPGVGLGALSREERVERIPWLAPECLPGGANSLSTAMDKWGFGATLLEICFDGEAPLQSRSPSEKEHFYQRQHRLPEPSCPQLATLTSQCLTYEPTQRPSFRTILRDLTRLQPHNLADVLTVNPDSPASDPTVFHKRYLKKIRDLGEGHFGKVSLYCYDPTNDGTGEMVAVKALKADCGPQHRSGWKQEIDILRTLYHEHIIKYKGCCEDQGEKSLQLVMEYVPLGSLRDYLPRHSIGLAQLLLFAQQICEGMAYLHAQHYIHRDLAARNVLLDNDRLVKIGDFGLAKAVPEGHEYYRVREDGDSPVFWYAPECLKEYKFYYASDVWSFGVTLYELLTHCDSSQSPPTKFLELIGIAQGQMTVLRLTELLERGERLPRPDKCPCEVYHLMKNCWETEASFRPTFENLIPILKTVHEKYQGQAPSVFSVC
Experiment [4] deals with Tyrosine-protein kinase JAK2 (Homo sapiens), O60674 [V617F]. In words: Inhibition of recombinant JAK2-Val617Phe kinase activity at 25 uM after 30 mins by luminometry. The gist of the method:
(§3)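 Cell-free kinase assay. Recombinant JAK2-Val617Phe protein (JH1+JH2) was incubated with increasing inhibitor concentrations. After the kinetic reactions, relative kinase inhibition was determined from the residual ATP level in each reaction.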

For experiment [5], the system named is CMK. In words: Growth inhibition of human CMK cells harboring Ala572Val mutation in JAK3 assessed as reduction in cell number at 0.001 to 10 uM after 48 hrs using trypan blue staining by hemocytometry. The class given is functional, cell-based. Put shortly: (§4)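 Four lines were compared: HEL (JAK2-Val617Phe on both alleles), CMK (JAK3-Ala572Val), Raji (c-Myc/heavy-chain locus translocation) and BSC-40 (green monkey kidney epithelial, SV-40 large T immortalized). Cells were exposed to compound over 10−9 to 10−4 M, and the read-out was cell number.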

Experiment [6] can be described thus: Inhibition of pathological growth of human hematopoietic progenitor cells isolated from polycythemia vera patient assessed as erythroid colony formation at 2.5 uM after 14 days in absence of erythropoietin. The note with it: 336 h, read-out: GI.
Experiment [7] deals with Proto-oncogene tyrosine-protein kinase Src (Homo sapiens) (UniProt P12931). As to the kind of experiment: Inhibition of recombinant pp60c-Src at 25 uM by Western blotting. Put shortly: as §1
Sequence of Proto-oncogene tyrosine-protein kinase Src (Homo sapiens) (P12931 2-536 limits assumed): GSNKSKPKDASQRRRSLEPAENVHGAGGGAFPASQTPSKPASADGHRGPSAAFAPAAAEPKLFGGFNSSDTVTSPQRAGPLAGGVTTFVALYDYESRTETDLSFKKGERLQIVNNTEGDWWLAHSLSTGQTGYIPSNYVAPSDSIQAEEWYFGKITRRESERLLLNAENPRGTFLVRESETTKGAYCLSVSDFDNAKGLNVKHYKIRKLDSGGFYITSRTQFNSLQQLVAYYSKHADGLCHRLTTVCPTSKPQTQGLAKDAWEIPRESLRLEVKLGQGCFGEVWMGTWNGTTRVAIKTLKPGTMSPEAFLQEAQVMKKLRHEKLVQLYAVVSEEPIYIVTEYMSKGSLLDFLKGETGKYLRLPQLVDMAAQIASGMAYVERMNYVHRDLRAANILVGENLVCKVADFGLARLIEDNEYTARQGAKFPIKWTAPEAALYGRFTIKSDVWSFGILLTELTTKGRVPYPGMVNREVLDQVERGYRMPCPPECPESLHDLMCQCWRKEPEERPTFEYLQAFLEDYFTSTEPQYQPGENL
In experiment [8] the test system is HEL. In words: Growth inhibition of HEL cells harboring Val617Phe mutation in JAK2 assessed as reduction in cell number at 100 uM after 48 hrs using trypan blue staining by hemocytometry. Format: functional, cell-based. The settings on record: Homo sapiens. Put shortly:
as §4

Experiment [9] concerns BSC-40. In words: Growth inhibition of african green monkey BSC40 cells immortalized with SV40 large T antigen assessed as reduction in cell number at 100 uM after 48 hrs using trypan blue staining by hemocytometry. The class given is functional, cell-based. The note with it: Chlorocebus aethiops. The gist of the method:
as §4

The target of experiment [10] is Non-receptor tyrosine-protein kinase TYK2 (Homo sapiens) (UniProt P29597). In words: Inhibition of TYK2 autophosphorylation transfected in mouse embryonic fibroblasts at 25 uM by Western blotting. Put shortly:
as §2

Experiment [11] relates to Raji. In words: Growth inhibition of human Raji cells possessing […] between c-Myc gene on chromosome 8 and heavy chain locus on chromosome 14 assessed as reduction in cell number at 100 uM after 48 hrs using trypan blue staining by hemocytometry. The class given is functional, cell-based. Put shortly:
as §4

The subject of experiment [12] is HEL. As to the kind of experiment: Growth inhibition of HEL cells harboring Val617Phe mutation in JAK2 assessed as reduction in cell number at 0.001 to 10 uM after 48 hrs using trypan blue staining by hemocytometry. The settings on record: Homo sapiens. Format: functional, cell-based. The gist of the method:
as §4

Experiment [13] relates to CMK. In words: Growth inhibition of human CMK cells harboring Ala572Val mutation in JAK3 assessed as reduction in cell number at 100 uM after 48 hrs using trypan blue staining by hemocytometry. Format: functional, cell-based. The gist of the method: as §4
Experiment [14] can be described thus: Inhibition of pathological growth of human hematopoietic progenitor cells isolated from polycythemia vera patient assessed as erythroid colony formation at 2.5 uM after 14 days in absence of erythropoietin. The note with it: 336 h, read-out: GI. Format: functional.
The test system of experiment [15] is Raji. In words: Growth inhibition of human Raji cells possessing […] between c-Myc gene on chromosome 8 and heavy chain locus on chromosome 14 assessed as reduction in cell number at 0.001 to 10 uM after 48 hrs using trypan blue staining by hemocytometry. Format: functional, cell-based. Put shortly: as §4
Experiment [16] has as its target Tyrosine-protein kinase JAK2 (Homo sapiens, UniProt O60674, V617F). As to the kind of experiment: (§5) Inhibition of recombinant JAK2-Val617Phe kinase activity after 30 mins by luminometry. Put shortly:
as §3

Experiment [17] has as its system Tyrosine-protein kinase JAK2 (Homo sapiens), O60674 [V617F]. Described as §5. Put shortly:
as §3

Experiment [18] has as its system BSC-40. In words: Growth inhibition of african green monkey BSC40 cells immortalized with SV40 large T antigen assessed as reduction in cell number at 0.001 to 10 uM after 48 hrs using trypan blue staining by hemocytometry. Format: functional, cell-based. The note with it: Chlorocebus aethiops. Put shortly: as §4
Experiment [19] deals with HEL. In words: Reduction in phospho-JAK2 [pYpY1007/1008] level in HEL cells at 25 uM by […]. The class given is functional, cell-based. The settings on record: Homo sapiens, TDE = time-dependent effect. The gist of the method:
(§6)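 HEL cells were treated across varying compound concentrations and exposure times. Phospho-JAK2 protein levels were then measured in the cells.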

Experiment [20] concerns HEL. As to the kind of experiment: Reduction in phospho-JAK2 [pYpY1007/1008] level in HEL cells after 48 hrs by […]. Format: functional, cell-based. The settings on record: Homo sapiens. Put shortly: as §6

Sequence of Tyrosine-protein kinase JAK2 (Homo sapiens), O60674 [V617F] (O60674 whole entry V617F): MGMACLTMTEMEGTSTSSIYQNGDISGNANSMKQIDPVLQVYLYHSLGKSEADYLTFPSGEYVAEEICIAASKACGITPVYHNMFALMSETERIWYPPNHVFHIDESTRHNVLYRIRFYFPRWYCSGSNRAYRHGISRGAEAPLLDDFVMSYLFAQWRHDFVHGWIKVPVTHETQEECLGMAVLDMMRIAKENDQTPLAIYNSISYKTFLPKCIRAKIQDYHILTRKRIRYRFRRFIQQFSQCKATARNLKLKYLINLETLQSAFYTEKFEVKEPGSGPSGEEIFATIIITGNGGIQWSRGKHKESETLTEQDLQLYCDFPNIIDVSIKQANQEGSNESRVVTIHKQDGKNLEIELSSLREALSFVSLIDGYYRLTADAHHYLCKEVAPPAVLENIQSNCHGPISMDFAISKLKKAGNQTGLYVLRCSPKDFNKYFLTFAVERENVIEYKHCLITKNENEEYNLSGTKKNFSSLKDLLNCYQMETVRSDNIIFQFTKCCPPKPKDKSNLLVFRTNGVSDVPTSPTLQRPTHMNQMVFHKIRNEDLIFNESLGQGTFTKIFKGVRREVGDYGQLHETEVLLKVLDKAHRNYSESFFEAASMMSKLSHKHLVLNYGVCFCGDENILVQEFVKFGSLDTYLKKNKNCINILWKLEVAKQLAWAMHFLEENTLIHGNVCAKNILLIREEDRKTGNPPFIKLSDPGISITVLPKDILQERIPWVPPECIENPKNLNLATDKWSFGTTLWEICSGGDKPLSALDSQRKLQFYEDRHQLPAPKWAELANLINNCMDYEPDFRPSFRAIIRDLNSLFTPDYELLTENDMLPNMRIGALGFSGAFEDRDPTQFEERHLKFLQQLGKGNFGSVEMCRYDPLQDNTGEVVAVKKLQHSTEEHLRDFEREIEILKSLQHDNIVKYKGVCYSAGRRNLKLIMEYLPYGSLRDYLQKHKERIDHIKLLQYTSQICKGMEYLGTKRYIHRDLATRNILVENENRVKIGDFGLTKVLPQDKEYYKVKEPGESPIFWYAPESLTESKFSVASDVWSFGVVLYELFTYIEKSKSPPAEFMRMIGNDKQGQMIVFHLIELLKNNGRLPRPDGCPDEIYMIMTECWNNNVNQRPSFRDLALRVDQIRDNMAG
Sequence of Tyrosine-protein kinase JAK2 (O60674 whole entry V617F): as above

Take `O=C(Nc1ccc(Cc2ccc(NC(=O)Nc3cccc(C4=NCCN4)c3)cc2)cc1)Nc1cccc(C2=NCCN2)c1`: the inhibition of growth at 25 µM in the experiment on HEL [1] worked out at 13%. On the same count and under the same terms, next, `O=C(Nc1cc(Cl)ccc1Cl)Nc1ccc(Cl)cc1C(=O)c1ccccc1`: 24%.

Turning to `O=C(CN1C=C(/C=N/O)C=CC1)C1CCC(C2CCC(C(=O)CN3CCCC(/C=N/O)C3)CC2)CC1` (stereo unspecified), in the experiment with HEL [1], the inhibition of growth at 25 µM is 8%. With `C/C(CC(=O)c1ccccc1)=N/CCCCC/N=C(\C)CC(=O)c1ccccc1`, the inhibition of growth at 25 µM in the experiment on HEL [1] came out at 31%.

As to `CCc1[nH]nc(-c2ccc(OC)cc2)c1-c1ccccc1O`, in the experiment on HEL [1], the inhibition of growth at 25 µM was 40%. Consider `O=P(O)(c1ccc(Cl)cc1)c1ccc(Cl)cc1`, for which the inhibition of growth at 25 µM with HEL [1] came to 13%. Still for that read-out and setting: the figure for `CC1=CN=C(NCCCCNC2=NC=C(C)/C(=C3/C=CC=CC3=O)N2)N/C1=C1/C=CC=CC1=O` is 16%; for `O=C(Nc1ccc(Oc2ccc(NC(=O)Nc3ccc(-c4ccccc4)cc3)cc2)cc1)Nc1ccc(-c2ccccc2)cc1` it is 13%. Same read-out and setting: the figure for `OC1C=C(c2ccccc2)C(c2ccccc2)C(c2ccccc2)C1` (stereo unspecified) is 27%. As to `O=C(/C=C(\O)c1ccc(F)cc1)C(=O)/C=C(\O)c1ccc(F)cc1`, the inhibition of growth at 25 µM with HEL [1] worked out at 36%.

`CC(CCc1ccccn1)(CCc1ccccn1)C(=O)c1ccccc1`: in experiment [2], the inhibition (as a rule, the relative decrease from the control value, in per cent) was “inactive”. Regarding `O=[N+]([O-])c1cc(/C=N/NS(=O)(=O)c2cc(Cl)c(Cl)cc2Cl)ccc1Cl`, in the experiment on HEL [1], the inhibition of growth at 25 µM worked out at 27%. As to `CC/C(=C(/CC)c1ccc(O)c(CN(CC)CC)c1)c1ccc(O)c(CN(CC)CC)c1`, the inhibition result in experiment [3], in [7], in experiment [2] and in [10] was “inactive” each time. Also, the inhibition in [4] is greater than 99%. For the same compound, the “growth inhibition (GI)” value in the experiment with CMK [5], in the experiment on Raji [15] and in the experiment with BSC-40 [18] was “inactive” throughout. Also, the inhibition of growth at 2.5 µM in [6] and in experiment [14] was greater than 50% throughout. The “growth inhibition (GI)” value in the experiment on HEL [8], in the experiment on BSC-40 [9], with Raji [11], with HEL [12] and in the experiment on CMK [13] was “Active” in each case. The IC50 (usually the point on the concentration scale where inhibition reaches its midpoint) in experiment [16] was 0.06 µM. The Activity result is “Dose-dependent effect” in experiment [17], “tde” with HEL [19] and “Dose-dependent effect” in the experiment on HEL [20]. Also, the inhibition of growth at 25 µM in the experiment with HEL [1] was greater than 99%. `O=C(CC(=O)CC(=O)c1ccccc1)CC(=O)c1ccccc1`: the inhibition of growth at 25 µM with HEL [1] amounted to 67%. Regarding `CCc1c(C#N)c(N)c2c(N)c(C(=O)c3ccccc3)sc2c1C`, the inhibition of growth at 25 µM in the experiment on HEL [1] is 30%. With `COc1ccc2nc(NC(=O)Nc3ccc(C)c(NC(=O)Nc4nc5ccc(OC)cc5s4)c3)sc2c1`, the inhibition of growth at 25 µM with HEL [1] was found to be 57%. With `NC(=O)c1cc(NC(=O)c2ccc(C(=O)Nc3cc(C(N)=O)cc(C4=NCCN4)c3)cc2)cc(C2=NCCN2)c1`, the inhibition of growth at 25 µM with HEL [1] was found to be 10%. The same measure, in the same setting: next, `O=C1C=Cc2ccccc2/C1=C/NNS(=O)(=O)c1cc(Cl)c(Cl)cc1Cl`: 51%; `CCCCCCCCNC(C(=O)c1ccc(Cl)cc1)c1ccc(Cl)cc1` (stereo unspecified): 7%. For the compound `O=C(c1cccc([N+](=O)[O-])c1)c1c(O)oc2ccccc2c1=O`, in the experiment on HEL [1], the inhibition of growth at 25 µM was determined as 40%.

As for `C/C(CC(=O)c1ccccc1)=N/CCCC/N=C(/C)CC(=O)c1ccccc1`, the inhibition of growth at 25 µM in the experiment on HEL [1] amounted to 19%.

In the case of `O=C(/C=C(\C=C\c1ccccc1)c1ccccc1)CC(=O)c1ccccc1`, the inhibition of growth at 25 µM in the experiment on HEL [1] came out at 11%. Same read-out and setting: the figure for `NC(CSSCC(N)C(=O)c1ccccc1)C(=O)c1ccccc1` (stereo unspecified) is 30%. In the case of `O/N=C(\c1ccccc1)c1ccc[n+](CCc2ccccc2)c1`, the inhibition of growth at 25 µM in the experiment on HEL [1] was 38%. The same measure, in the same setting: the figure for `CC(=O)c1cc(Cl)ccc1OCC(O)CNc1ccccc1C(=O)c1ccccc1` (stereo unspecified) is 41%. For `CC(C)(C)n1nc(-c2ccc(Cl)cc2)c2c(N)ncnc21`, the inhibition result in experiment [2] is “Active”.

Turning to `Cc1cc(Cl)ccc1Nc1sc(C(=O)c2cc3cc(Cl)ccc3o2)c(N)c1C#N`, the inhibition of growth at 25 µM with HEL [1] worked out at 55%.

With `O=C(CC(=O)c1ccccc1)CC(O)(/C=C/c1ccccc1)c1ccccc1` (stereo unspecified), in the experiment on HEL [1], the inhibition of growth at 25 µM amounted to 15%. Still for that read-out and setting: the figure for `CC(=O)c1c(O)cc(O)cc1-c1cc(=O)c2c(O)ccc(C(C)=O)c2o1` is 42%.

For the compound `Cc1c(O)c2ccccc2c2c1sc(NCCCN(CCO)CCO)[n+]2C`, in the experiment with HEL [1], the inhibition of growth at 25 µM was 41%. For `COc1ccc(-c2n[nH]c(=S)c(-c3ccccc3)c2-c2ccccc2)cc1`, the inhibition of growth at 25 µM with HEL [1] worked out at 44%.

For the compound `O=C(Nc1ccccc1)Nc1ccc2ccccc2c1`, the inhibition of growth at 25 µM with HEL [1] came out at 38%. On the same count and under the same terms, the figure for `O=C1C=Cc2ccccc2/C1=C/N/N=C(\C(=O)c1ccccc1)c1ccccc1` is 27%; for `O=C1C=C(NCCCC2CCCN3CCCCC23)C(=O)c2ccccc21` (stereo unspecified) it is 27%. On the same count and under the same terms, next, `O=C(NCCNCCO)c1cccc(Nc2cc(O)c(O)c3ccccc23)c1`: 42%. The same measure, in the same setting: the figure for `CCCCCCCNC1=C(OCC)C(=O)c2ccccc2C1=O` is 24%; for `Nc1ccc(C(=O)Nc2ccc3cc(S(=O)(=O)O)cc(O)c3c2)cc1` it is 39%.
